The list is not random: actives were taken first. Their share in the collection is about 1.2%.
MLL AF4-AF9 inh – MLL-AF4/AF9 protein interaction inhibition. AID 651704. 350,000 compounds, 0.47% hits. P42568. AlphaScreen, biotin-AF4 peptide binding to FLAG-AF9. inhibition, % at 10 µM;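 active means every replicate reaching a set inhibition limit, whatever the replicate mean, cut at about 25% in these data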
RAD52 anneal inh – RAD52 (human) annealing inhibition. AID 651710. inhibition, % at 18.7 µM. 360,000 compounds, 0.46% hits. recombinant RAD52 DNA annealing, FRET fluorescence. P43351;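 active means every replicate showing at least 50% inhibition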
N-glyco inh – N-linked glycosylation inhibition; D54 ERlucT glycosylation luciferase reporter, 24 h; percent of 100 nM tunicamycin response; reporter increase, % at 12.5 µM; 360,000 compounds, 0.23% hits; AID 588692;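 active means mean luciferase reporter signal, scaled so untreated is 0 and the glycosylation-blocking control 100, at or above a set limit in every replicate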;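 further: luciferase carries N-glycosylation sites so blocking glycosylation raises the light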
NSD2 HMT inh – NSD2 (human) methyltransferase inhibition | O96028 | inhibition, % at 12.5 µM | AID 743445 | 310,000 compounds, 0.54% hits | NSD2 peptide methylation, AlphaScreen, 120 min; in the data active means inhibition above about 50%
RAD54 inh – RAD54 (human) branch migration inhibition; Q92698; RAD54 Holliday junction branch migration, FAM/BHQ fluorescence; inhibition, % at 10.4 µM; 360,000 compounds, 0.14% hits; AID 602329;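 active means mean normalized replicate activity at least 40 and at least half of replicates scoring 40 or more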;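 further: inhibitors cause a drop in the FAM fluorescence signal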
Target sequence (Q92698 whole entry, looked up): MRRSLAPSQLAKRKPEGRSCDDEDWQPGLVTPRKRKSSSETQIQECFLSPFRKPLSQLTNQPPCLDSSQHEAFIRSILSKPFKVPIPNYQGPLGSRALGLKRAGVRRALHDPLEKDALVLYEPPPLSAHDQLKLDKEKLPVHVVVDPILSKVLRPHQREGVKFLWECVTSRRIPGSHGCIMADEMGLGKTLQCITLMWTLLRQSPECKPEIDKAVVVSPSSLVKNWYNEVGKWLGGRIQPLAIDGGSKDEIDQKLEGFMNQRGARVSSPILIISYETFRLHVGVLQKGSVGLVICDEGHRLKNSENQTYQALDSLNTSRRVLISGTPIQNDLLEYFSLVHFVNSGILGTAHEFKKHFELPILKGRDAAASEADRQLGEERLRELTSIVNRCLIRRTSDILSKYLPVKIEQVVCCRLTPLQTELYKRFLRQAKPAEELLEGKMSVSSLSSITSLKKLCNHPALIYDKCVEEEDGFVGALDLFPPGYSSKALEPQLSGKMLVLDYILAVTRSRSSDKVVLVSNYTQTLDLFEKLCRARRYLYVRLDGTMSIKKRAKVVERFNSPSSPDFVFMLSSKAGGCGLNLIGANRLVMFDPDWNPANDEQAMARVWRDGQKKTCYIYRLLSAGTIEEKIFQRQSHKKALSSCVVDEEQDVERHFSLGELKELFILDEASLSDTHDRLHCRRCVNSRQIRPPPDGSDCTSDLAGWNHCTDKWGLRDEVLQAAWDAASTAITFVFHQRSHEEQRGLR
FN deposition inh – fibronectin deposition inhibition | 350,000 compounds, 0.086% hits | inhibition, % at 12.6 µM | AH1F fibroblasts, Alexa488-fibronectin deposition fluorescence, overnight;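 active means mean inhibition across replicates of 30% or more, regardless of how many single replicates reach that level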
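Assay system: AH1F fibroblasts assembling fluorescent fibronectin matrix; Amount: 10000 AH1F cells per well; Buffer or medium: DMEM, 2% serum; Probe or stimulus: Alexa488-fibronectin, 24 nM final in well; Doses: single compound dose, delivered by pin transfer; Incubation: 1 h adhesion, overnight exposure; Measured by: fluorescence 485/525 nm; Read-out: fibronectin deposition inhibition.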
AlphaScreen art – AlphaScreen assay artifact in NSD2 counter-screen; shares compounds with NSD2 HMT inh; AlphaScreen artifact counterscreen, preloaded methylated H4 peptide; AC35, µM (highest dose often 10 µM); 1,500 compounds, 9.4% hits; call rule not given here
Large screens that a line does not name were inactive (follow-up assays come after a bar, where shown).

CCOc1cc(C(=O)NCC(=O)N2CCC3(CC2)NCCc2[nH]cnc23)cc(OCC)c1OCC	NSD2 HMT inh 56 | AlphaScreen art inactive
O=C(CCCN1C(=O)/C(=C/c2ccco2)SC1=S)Nc1cccc(C(=O)O)c1	NSD2 HMT inh 125 (no result: RAD54 inh) | AlphaScreen art inactive
Cc1cccc(N2CCN(S(=O)(=O)c3c(C)nc4scc(C)n4c3=O)CC2C)c1 (centres undefined)	NSD2 HMT inh 105 | AlphaScreen art inactive
Cc1cscc1-c1cc2nc(NCCCN(C)C)n(C)c(=O)c2s1	none
C[C@H]1CN([C@@H](C)CO)C(=O)c2cccc(NC(=O)Nc3ccccc3)c2O[C@H]1CN(C)C(=O)Nc1ccc(C(F)(F)F)cc1	none (no result: N-glyco inh, NSD2 HMT inh, FN deposition inh)
CC(C)C#Cc1ccc([C@@H]2[C@@H](CO)N3C(=O)CN(C(=O)NC4CCCCC4)C[C@H]23)cc1	none (no result: N-glyco inh, NSD2 HMT inh, RAD54 inh)
COc1ccc2c(C#N)c3ccccn3c2c1	NSD2 HMT inh 52 | AlphaScreen art inactive
Cc1ccccc1-c1nnc2n1N=C(c1ccc(O)c(O)c1)CS2	NSD2 HMT inh 69 (no result: MLL AF4-AF9 inh, RAD52 anneal inh, N-glyco inh, RAD54 inh, FN deposition inh) | AlphaScreen art inactive
O=C(Cc1ccccc1)NCC1COc2ccccc2O1 (centres undefined)	none (no result: RAD54 inh, FN deposition inh)
COc1ccccc1C1c2ccc3ccccc3c2Oc2ncn(CCCO)c(=N)c21 (centres undefined)	none (no result: MLL AF4-AF9 inh, RAD52 anneal inh, FN deposition inh)
COc1ccccc1C(=O)NNC(=O)Cc1ccccc1	NSD2 HMT inh 55 | AlphaScreen art inactive
O=C(CSc1nnc2ccccn12)NNC(=O)c1ccc([N+](=O)[O-])cc1	NSD2 HMT inh 86 | AlphaScreen art inactive
COC(=O)C1CCN(C2=C(NS(=O)(=O)c3ccc(Cl)cc3)C(=O)c3ccccc3C2=O)CC1	MLL AF4-AF9 inh 39, NSD2 HMT inh 62 | AlphaScreen art 7.8µM
COc1cccc(CNc2nc3cc(-c4cccc(C(=O)NCCO)c4)sc3c(=O)n2C)c1	none
COc1cc(/C=C/C(=O)NNC(=O)c2cccc(S(=O)(=O)N(C)C)c2)cc(OC)c1OC	none
COC(=O)c1cc(C)nc2c1C(=O)C(=O)C=C2N1CCOCC1	NSD2 HMT inh active | AlphaScreen art inactive
O=C(CSc1nnc2ccccn12)NNC(=O)c1ccccc1	none (no result: RAD54 inh)
O=C(NCCCn1ccnc1)C1CCN(S(=O)(=O)c2ccc(F)cc2)CC1	NSD2 HMT inh 57 | AlphaScreen art inactive
CC1CCN(S(=O)(=O)c2ccc(NC(=O)c3ccncc3)cc2)CC1	none (no result: FN deposition inh)
CCc1sc(C(=O)Nc2ccc(NC(C)=O)cc2)cc1C	none (no result: RAD54 inh)
O=C(NCC[C@H]1CC[C@H](NC(=O)C2CCOCC2)[C@@H](CO)O1)c1ccc(F)cc1	none (no result: N-glyco inh, NSD2 HMT inh)
C=CCn1c(SCC(=O)c2ccc(O)c(O)c2)nnc1-c1cccnc1	NSD2 HMT inh 72 (no result: RAD54 inh) | AlphaScreen art inactive
C[C@@H]1CN([C@H](C)CO)C(=O)c2cccc(NC(=O)C3CCCCC3)c2O[C@H]1CN(C)S(=O)(=O)c1ccc(Cl)cc1	none (no result: N-glyco inh, NSD2 HMT inh, FN deposition inh)
CCN(CC)CCC(=O)N1C/C(=C/c2ccccc2)C(=O)/C(=C\c2ccccc2)C1	none (no result: RAD54 inh)
CCOc1ccccc1/C=N/NC(=O)c1nnn(-c2nonc2N)c1CN1CCC(C)CC1	NSD2 HMT inh 82.8 | AlphaScreen art inactive
CC1CCCCC12NC(=O)N(CC(=O)NC(=O)NCc1ccco1)C2=O (centres undefined)	NSD2 HMT inh 121 (no result: MLL AF4-AF9 inh, RAD52 anneal inh) | AlphaScreen art inactive
COc1ccc(CN(C)C[C@@H]2OCCCC[C@@H](C)Oc3ccc(NC(=O)CCCN(C)C)cc3C(=O)N([C@@H](C)CO)C[C@@H]2C)cc1	none (no result: N-glyco inh, NSD2 HMT inh, RAD54 inh, FN deposition inh)
COc1ccc(NC(=O)N(C)C[C@H]2Oc3ccc(NS(C)(=O)=O)cc3C(=O)N([C@@H](C)CO)C[C@H]2C)cc1	none (no result: N-glyco inh, NSD2 HMT inh)
CN1C(=O)c2cc(NC(=O)c3ccc(F)c(F)c3)ccc2OC[C@@H]2O[C@@H](CC(=O)N[C@H]3CCN(Cc4ccccc4)C3)CC[C@@H]21	none (no result: RAD52 anneal inh, N-glyco inh, NSD2 HMT inh)
COCC#Cc1cnc2c(c1)C(=O)N([C@@H](C)CO)C[C@H](C)[C@@H](CN(C)C(=O)C1CCCCC1)O2	none (no result: N-glyco inh, NSD2 HMT inh, FN deposition inh)
COc1cccc(C2c3c(oc4ccccc4c3=O)C(=O)N2CCCN(C)C)c1OC (centres undefined)	NSD2 HMT inh 60 (no result: MLL AF4-AF9 inh, RAD52 anneal inh, FN deposition inh) | AlphaScreen art inactive
CC1CCCCC12NC(=O)N(CC(=O)NCc1ccco1)C2=O (centres undefined)	none
COc1ccc2c3c(n(C)c2c1)[C@@H](CO)NCC31CCN(CC2CCCCC2)CC1	none (no result: MLL AF4-AF9 inh, RAD52 anneal inh, N-glyco inh, NSD2 HMT inh, RAD54 inh)
CCCc1cc(Nc2cccc(OCC)c2)n2ncnc2n1	none (no result: MLL AF4-AF9 inh, RAD52 anneal inh, FN deposition inh)
COc1ccccc1NC1C=CS(=O)(=O)C1 (centres undefined)	NSD2 HMT inh 97 (no result: MLL AF4-AF9 inh, RAD52 anneal inh) | AlphaScreen art inactive
O=c1[nH]c2ccccc2c2ccccc12	none (no result: MLL AF4-AF9 inh, RAD52 anneal inh)
C=CCN(CC=C)Cc1c(O)ccc2c1oc(=O)c1ccccc12	NSD2 HMT inh 51.3 (no result: MLL AF4-AF9 inh, RAD52 anneal inh, FN deposition inh) | AlphaScreen art inactive
C=CCCN(CC#C[C@H]1Oc2ccccc2S(=O)(=O)N2CCC[C@@H]12)S(=O)(=O)c1ccc(C)cc1	none (no result: N-glyco inh, NSD2 HMT inh, FN deposition inh)
CCCCN(CC)CCNC(=O)CN(C)S(=O)(=O)c1ccc2c(c1)c(=O)n(C)c(=O)n2C	NSD2 HMT inh 61 (no result: MLL AF4-AF9 inh, RAD52 anneal inh) | AlphaScreen art inactive
C/C=C/c1ccc(C2[C@H]3CNC[C@@H]2N3Cc2ccc3c(c2)OCO3)cc1 (some centres undefined)	none (no result: MLL AF4-AF9 inh, RAD52 anneal inh, N-glyco inh, NSD2 HMT inh, RAD54 inh)

Assay outcomes (PubChem)
